Results pooled from the literature.
Lines come from different studies, so protocols differ.
Target: cGMP-dependent protein kinase 1 (PRKG1, Homo sapiens, UniProt Q13976)
One construct used (Q13976 1-671): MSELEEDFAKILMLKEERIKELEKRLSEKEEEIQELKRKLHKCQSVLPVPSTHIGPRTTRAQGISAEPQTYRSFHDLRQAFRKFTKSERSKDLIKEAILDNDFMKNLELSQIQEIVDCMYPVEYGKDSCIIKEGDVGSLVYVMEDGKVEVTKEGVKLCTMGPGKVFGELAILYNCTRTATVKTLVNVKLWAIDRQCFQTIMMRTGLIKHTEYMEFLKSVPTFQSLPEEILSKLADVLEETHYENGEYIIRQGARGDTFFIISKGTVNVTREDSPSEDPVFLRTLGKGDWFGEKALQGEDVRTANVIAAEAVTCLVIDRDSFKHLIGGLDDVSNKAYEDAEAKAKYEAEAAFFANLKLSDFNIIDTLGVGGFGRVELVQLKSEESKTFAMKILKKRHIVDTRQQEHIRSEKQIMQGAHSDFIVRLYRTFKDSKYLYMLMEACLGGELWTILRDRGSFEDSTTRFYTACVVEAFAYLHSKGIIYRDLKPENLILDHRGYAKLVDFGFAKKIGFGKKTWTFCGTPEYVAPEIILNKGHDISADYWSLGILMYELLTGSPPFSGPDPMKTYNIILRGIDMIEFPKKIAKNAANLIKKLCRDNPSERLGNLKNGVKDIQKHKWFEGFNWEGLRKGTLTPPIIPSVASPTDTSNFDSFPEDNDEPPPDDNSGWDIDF

`COc1ncccc1-c1cnn2ccc(N3CCN(C(=O)OC(C)C)CC3)nc12` has a remaining binding of 100% (binding, competition with immobilised ligand; 1 µM).
For `Nc1ncc(-c2nc(N3CCOCC3)nc(N3CCOCC3)n2)c(C(F)F)n1`, the remaining binding was 79% (binding, competition with immobilised ligand; 10 µM).
`Cn1cncc1[C@](O)(COc1ccc(C#N)cc1-c1ccc(OC(F)(F)F)cc1)c1ccc(C#N)cc1` has a remaining binding of 91% (cell-free assay, competition with immobilised ligand; 1 µM).
The inhibition of `C#Cc1n[nH]c2c(-c3cn([C@@H](C)c4ccccn4)c(=O)[nH]c3=O)cc(F)cc12` is reported as 0.5% (enzyme activity, inhibitor; 0.1 µM).
The inhibition of `COc1cc(Nc2ncc(F)c(Nc3ccc4c(n3)NC(=O)C(C)(C)O4)n2)cc(OC)c1OC` is reported as 0% (binding; 10 µM).
With `Cn1cc(-c2cccc(N3CCc4c(sc5c4CC(C)(C)C5)C3=O)c2CO)cc(Nc2ccncn2)c1=O` the inhibition was 4% (enzyme activity, inhibitor; 1 µM).
`Cc1nn(C)cc1-c1nc2c(N3CCN(Cc4ccc(Cl)cc4)CC3)c(Cl)cnc2[nH]1` gave a remaining binding of 100% (binding, competition with immobilised ligand; 1 µM).
The inhibition of `Cn1cc(-c2cc(F)cc(N3CCn4c(cc5c4CCCC5)C3=O)c2CO)cc(Nc2ccc(N3CCN(C4COC4)CC3)cn2)c1=O` is reported as 8% (enzyme activity, inhibitor; 0.1 µM).
The remaining binding of `N#CC1(c2ccccn2)CCN(Cc2cc(C(=O)O)c(=O)n3ccccc23)CC1` is reported as 98% (cell-free assay, competition with immobilised ligand; 1 µM).
The inhibition of `CN1CCC(c2cc(-c3ccncc3)c(-c3ccc(F)cc3)[nH]2)CC1` is reported as 9% (enzyme activity, inhibitor; 10 µM).
`C#Cc1n[nH]c2c(-c3cn([C@@H](C)c4ccccc4)c(=O)[nH]c3=O)cc(F)cc12` gave an inhibition of 5.1% (enzyme activity, inhibitor; 0.1 µM).
